From ChEMBL document CHEMBL3297663, “Synthesis and evaluation of (E)-2-(acrylamido)cyclohex-1-enecarboxylic acid derivatives as HCA1, HCA2, and HCA3 receptor agonists” (Bioorg Med Chem, 2014)
The source made the active and inactive calls. The rule behind the calls is not given here.

Columns and labels:
Format in all cases: functional, cell-based
[1] = target: Hydroxycarboxylic acid receptor 3 (Homo sapiens) (UniProt P49019); experiment: Agonist activity at human HCA3 receptor expressed in Flp-In-293 cells assessed as inhibition of forskolin-induced cAMP accumulation up to 50 uM after 30 mins
Chain of Hydroxycarboxylic acid receptor 3 (Homo sapiens) (P49019 whole entry): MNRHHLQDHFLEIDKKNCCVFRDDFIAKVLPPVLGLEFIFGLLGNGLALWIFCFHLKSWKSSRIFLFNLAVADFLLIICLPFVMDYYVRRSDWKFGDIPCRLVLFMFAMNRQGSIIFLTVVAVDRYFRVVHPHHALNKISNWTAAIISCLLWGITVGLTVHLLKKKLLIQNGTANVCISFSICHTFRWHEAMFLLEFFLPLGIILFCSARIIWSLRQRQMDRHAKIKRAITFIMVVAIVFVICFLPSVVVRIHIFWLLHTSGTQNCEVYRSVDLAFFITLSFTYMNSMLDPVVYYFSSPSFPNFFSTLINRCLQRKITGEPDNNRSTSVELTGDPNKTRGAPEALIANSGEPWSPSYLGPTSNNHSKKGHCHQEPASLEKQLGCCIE
Summary of the method: (§1)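 Stable HCA-expressing Flp-In-293 cells (10,000/well) were treated with compound plus forskolin for 30 min in PBS containing 2% BSA and 0.5 mM IBMX. The value is the maximal % inhibition of forskolin-stimulated cAMP, with the forskolin-only level taken as 100%. Data are mean ± SD from at least three experiments, each in duplicate.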

[2] = target: Hydroxycarboxylic acid receptor 1 (Homo sapiens) (UniProt Q9BXC0); experiment: Agonist activity at human HCA1 receptor expressed in Flp-In-293 cells assessed as inhibition of forskolin-induced cAMP accumulation up to 50 uM after 30 mins; summary of the method: as §1
Chain of Hydroxycarboxylic acid receptor 1 (Homo sapiens) (Q9BXC0 whole entry): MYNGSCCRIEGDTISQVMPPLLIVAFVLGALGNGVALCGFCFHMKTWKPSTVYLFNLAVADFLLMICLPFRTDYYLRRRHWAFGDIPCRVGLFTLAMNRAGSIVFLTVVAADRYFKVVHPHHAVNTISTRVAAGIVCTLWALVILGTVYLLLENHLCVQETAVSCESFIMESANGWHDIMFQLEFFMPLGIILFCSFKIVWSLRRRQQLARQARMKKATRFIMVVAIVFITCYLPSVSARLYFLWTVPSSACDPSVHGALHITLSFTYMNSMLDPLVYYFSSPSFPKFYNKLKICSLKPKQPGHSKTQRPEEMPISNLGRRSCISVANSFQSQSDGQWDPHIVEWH

[3] = target: T1, Hydroxycarboxylic acid receptor 2 (Homo sapiens, UniProt Q8TDS4); experiment: Agonist activity at human HCA2 receptor expressed in Flp-In-293 cells assessed as inhibition of forskolin-induced cAMP accumulation up to 50 uM after 30 mins; summary of the method: as §1
T1 sequence (Q8TDS4 whole entry): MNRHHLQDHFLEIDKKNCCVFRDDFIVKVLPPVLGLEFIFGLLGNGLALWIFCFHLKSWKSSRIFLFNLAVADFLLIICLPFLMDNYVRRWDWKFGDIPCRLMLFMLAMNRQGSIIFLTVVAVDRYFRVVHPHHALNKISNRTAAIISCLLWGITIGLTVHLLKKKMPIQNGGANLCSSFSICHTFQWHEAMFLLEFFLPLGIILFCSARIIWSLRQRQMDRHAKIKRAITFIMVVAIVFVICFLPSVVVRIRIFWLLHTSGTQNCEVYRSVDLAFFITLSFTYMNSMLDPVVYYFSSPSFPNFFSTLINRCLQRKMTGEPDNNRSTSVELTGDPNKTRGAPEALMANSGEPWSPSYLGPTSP

[4] = target: Hydroxycarboxylic acid receptor 1 (Homo sapiens) (UniProt Q9BXC0); experiment: Agonist activity at human HCA1 receptor expressed in Flp-In-293 cells assessed as inhibition of forskolin-induced cAMP accumulation at 50 uM after 30 mins
Summary of the method: (§2)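 Flp-In-293 cells stably transfected with HCA receptor plasmids were plated at 10,000 cells/well. They were stimulated with forskolin plus compound for 30 min in PBS with 2% BSA and 0.5 mM IBMX. Inhibition of cAMP accumulation at a single compound concentration is expressed as % of the forskolin-stimulated level (set to 100%). Values are mean ± SD of at least three experiments, each in duplicate.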

[5] = target: T1, Hydroxycarboxylic acid receptor 2; experiment: Agonist activity at human HCA2 receptor expressed in Flp-In-293 cells assessed as inhibition of forskolin-induced cAMP accumulation after 30 mins
Summary of the method: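 EC50 values come from an intracellular cAMP assay in Flp-In-293 cells stably expressing the receptor (10,000 cells/well). Cells were co-incubated 30 min with forskolin and compound in PBS, 2% BSA and 0.5 mM IBMX. Values are mean ± SD of at least three experiments, each in duplicate.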

[6] = target: Hydroxycarboxylic acid receptor 3 (Homo sapiens) (UniProt P49019); experiment: Agonist activity at human HCA3 receptor expressed in Flp-In-293 cells assessed as inhibition of forskolin-induced cAMP accumulation at 50 uM after 30 mins; summary of the method: as §2
[7] = target: T1, Hydroxycarboxylic acid receptor 2; experiment: Agonist activity at human HCA2 receptor expressed in Flp-In-293 cells assessed as inhibition of forskolin-induced cAMP accumulation at 50 uM after 30 mins; summary of the method: as §2

Structure (SMILES)	inhibition [1]	inhibition [2]	inhibition [3]	inhibition [4] [%]	EC50 [5] [µM]	Emax [5] [%]	inhibition [6] [%]	inhibition [7] [%]
O=C(O)C1=C(NC(=O)[C@@H]2C[C@H]2c2ccc3ccccc3c2)CCCC1 (racemic)	–	–	–	40	12.5	96	55	–
O=C(/C=C/c1ccc2c(c1)OCCO2)NC1=C(C(=O)O)CCCC1	–	inactive	–	–	6.8	93	66	–
O=C(O)C1=C(NC(=O)[C@H]2C[C@H]2c2ccc3ccccc3c2)CCCC1 (racemic)	inactive	inactive	–	–	–	–	–	34
O=C(CCc1ccc2c(c1)OCO2)NC1=C(C(=O)O)CCCC1	–	–	–	28	51.6	85	62	–
COc1ccc(/C=C/C(=O)NC2=C(C(=O)O)CCCC2)cc1OC	–	–	–	31	–	–	58	51
COc1ccc2nc(Cl)c(CCC(=O)NC3=C(C(=O)O)CCCC3)cc2c1	–	–	–	24	4.1	91	53	–
O=C(CCc1ccc2ccccc2c1)NC1=C(C(=O)O)CCCC1	–	–	–	41	8.3	97	66	–
O=C(CCc1ccc2ncccc2c1)NC1=C(C(=O)O)CCCC1	–	–	–	26	–	–	60	70
O=C(/C=C/c1ccc2c(c1)OCO2)NC1=C(C(=O)O)CCCC1	–	inactive	–	–	5.8	83	26	–
COc1ccc(/C=C/C(=O)NC2=C(C(=O)O)CCCC2)c(Cl)c1OC	–	–	–	36	26.3	95	48	–
O=C(/C=C/c1cc2c(cc1Br)OCO2)NC1=C(C(=O)O)CCCC1	–	inactive	–	–	–	–	54	24
O=C(/C=C/c1cc2c(cc1Cl)OCO2)NC1=C(C(=O)O)CCCC1	–	–	–	34	–	–	59	17
COc1cc(/C=C/C(=O)NC2=C(C(=O)O)CCCC2)cc(Br)c1OC	–	inactive	–	–	–	–	46	23

Other lines, results leading:

inhibition [1]	inhibition [2]	inhibition [3]	inhibition [4] [%]	EC50 [5] [µM]	Emax [5] [%]	inhibition [6] [%]	inhibition [7] [%]	Structure (SMILES)
inactive	inactive	inactive	–	–	–	–	–	Cc1ccc2cc(/C=C/C(=O)NC3=C(C(=O)O)CCCC3)ccc2n1
inactive	–	inactive	26	–	–	–	–	COc1ccc2cc(/C=C/C(=O)NC3=C(C(=O)O)CCCC3)ccc2c1
inactive	inactive	–	–	–	–	–	27	O=C(/C=C/c1ccc2cccc(O)c2n1)NC1=C(C(=O)O)CCCC1
inactive	inactive	–	–	4.1	99	–	–	O=C(/C=C/c1ccc2ccccc2n1)NC1=C(C(=O)O)CCCC1
inactive	–	–	14	4.5	94	–	–	O=C(/C=C/c1ccc2ccccc2c1)NC1=C(C(=O)O)CCCC1
–	–	–	37	27.4	79	52	–	O=C(/C=C/c1cc2ccccc2nc1Cl)NC1=C(C(=O)O)CCCC1
–	inactive	–	–	3.6	90	56	–	O=C(/C=C/C#Cc1ccccc1)NC1=C(C(=O)O)CCCC1
–	–	–	24	–	–	39	68	O=C(/C=C/c1ccc2ncccc2c1)NC1=C(C(=O)O)CCCC1
–	–	–	23	36.4	82	54	–	Cc1ccc2cc(CCC(=O)NC3=C(C(=O)O)CCCC3)ccc2n1
–	inactive	inactive	–	–	–	54	–	O=C(/C=C/c1cccc2cccnc12)NC1=C(C(=O)O)CCCC1
inactive	–	–	21	6.3	86	–	–	COc1ccc2nc(Cl)c(/C=C/C(=O)NC3=C(C(=O)O)CCCC3)cc2c1
inactive	inactive	inactive	–	–	–	–	–	O=C(/C=C/c1ccnc2ccccc12)NC1=C(C(=O)O)CCCC1
–	–	–	27	–	–	58	59	COc1nc2ccccc2cc1/C=C/C(=O)NC1=C(C(=O)O)CCCC1
inactive	inactive	–	–	1.4	96	–	–	O=C(/C=C/c1ccc2cc(O)ccc2c1)NC1=C(C(=O)O)CCCC1
inactive	–	–	26	1.9	97	–	–	O=C(CCc1ccc2cc(O)ccc2c1)NC1=C(C(=O)O)CCCC1
inactive	inactive	–	–	0.9	98	–	–	O=C(C#Cc1ccc2cc(O)ccc2c1)NC1=C(C(=O)O)CCCC1
–	inactive	–	–	–	–	55	60	O=C(CCc1cccc2cccnc12)NC1=C(C(=O)O)CCCC1
–	–	–	38	–	–	61	53	COc1cc2nc(/C=C/C(=O)NC3=C(C(=O)O)CCCC3)ccc2c(OC)c1OC
